Data reported in ChEMBL document CHEMBL1138699, “Design, synthesis, and biological evaluation of the first selective nonpeptide AT2 receptor agonist” (J Med Chem, 2004).

Tests used:
[1] = target: T1, Angiotensin II receptor (AT-1) type-1 (Rattus norvegicus, UniProt P29089+P25095); assay: Displacement of [125I]-Ang II from rat liver membrane angiotensin II type 1 (AT1) receptor
T1 sequence (P29089 whole entry): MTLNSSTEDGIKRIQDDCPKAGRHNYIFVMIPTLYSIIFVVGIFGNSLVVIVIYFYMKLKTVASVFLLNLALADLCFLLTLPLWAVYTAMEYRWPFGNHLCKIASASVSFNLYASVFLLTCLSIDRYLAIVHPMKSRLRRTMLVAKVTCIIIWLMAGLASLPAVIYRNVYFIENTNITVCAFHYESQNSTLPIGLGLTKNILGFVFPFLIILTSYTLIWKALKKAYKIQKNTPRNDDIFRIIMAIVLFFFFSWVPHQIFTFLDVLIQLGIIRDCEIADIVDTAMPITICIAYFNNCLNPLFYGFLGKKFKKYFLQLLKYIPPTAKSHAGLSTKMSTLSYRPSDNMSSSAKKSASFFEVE
T1 sequence (P25095 whole entry): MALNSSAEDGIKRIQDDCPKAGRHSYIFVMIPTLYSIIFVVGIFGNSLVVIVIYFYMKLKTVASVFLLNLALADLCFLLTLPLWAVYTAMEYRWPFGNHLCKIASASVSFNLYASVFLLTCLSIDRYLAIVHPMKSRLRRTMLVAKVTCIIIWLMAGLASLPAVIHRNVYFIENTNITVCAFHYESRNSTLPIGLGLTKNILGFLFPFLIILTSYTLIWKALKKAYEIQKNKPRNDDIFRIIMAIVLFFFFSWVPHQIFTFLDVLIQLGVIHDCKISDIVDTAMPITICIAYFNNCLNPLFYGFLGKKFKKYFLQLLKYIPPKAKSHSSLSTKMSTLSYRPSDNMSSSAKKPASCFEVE

[2] = target: Mitogen-activated protein kinase 3 (Homo sapiens) (UniProt P27361); assay: Concentration required to abolish MAPK activity in mouse neuroblastoma and rat glioma hybrid NG 108-15 cells; type: functional, cell-based
Rattus norvegicus [3] = assay: Concentration of compound required to stimulate secretion of duodenal alkaline secretion in rats when administered intralbuminally was determined; type: functional
How it was run: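 Same anaesthetized Sprague-Dawley duodenal pH-stat preparation (saline perfusate titrated to pH 7.4 with 0.02 M HCl). Here the agonist went into the intraluminal perfusate at 100 µM, with PD 123,319 at 150 µM intraluminally for antagonism. Net change over basal at 30-45 min; n = 5.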

Rattus norvegicus [4] = organism: Rattus norvegicus; assay: Compound was tested for its ability to rise duodenal alkaline secretion in rats was determined; type: functional
How it was run: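 Anaesthetized (pentobarbital ip 60 mg/kg, then 30 mg kg-1 h-1) nonfasted male Sprague-Dawley rats at 38 °C. Isolated duodenal segment with bile duct diverted, perfused with recirculating isotonic saline. HCO3- output pH-stat titrated to pH 7.4 with 0.02 M HCl. Intravenous infusion; net change is the 30-45 min value minus the last 15 min basal. Mean ± SEM, n = 5; ANOVA with Bonferroni.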

NG108-15 [5] = assay: Concentration of compound required to induce cell death of mouse neuroblastoma and rat glioma hybrid NG 108-15 cells was determined; type: functional
How it was run: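 NG108-15 neuroblastoma × glioma hybrid cells (passage 7-30) were grown in DMEM with 10% FBS, HAT supplement and gentamycin at 37 °C under 7% CO2. They were treated 24 h after plating, with compound added daily, at 1 pM to 1 µM for 3 days. Cell death was judged by phase-contrast microscopy and micrographs.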

[6] = Half life after oral administration in rat was determined; type: ADME, organism-based; details: in vivo
How it was run: (§1)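 Male Sprague-Dawley rats (ca. 6-7 weeks), triplicate groups; oral gavage at 30, 100 and 300 µg/kg and single iv tail-vein bolus at 30 µg/kg. Tail-vein blood at 30 min and 1, 2, 4, 6, 8, 24 h, heparinized plasma, acetonitrile precipitation, LC-MS/MS (positive-ion SRM 476.3→293.2). Bioavailability from AUC0-8h rather than AUC0-∞.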

NG108-15 [7] = assay: Concentration of compound required to induce neurite outgrowth in mouse neuroblastoma and rat glioma hybrid NG 108-15 cells was determined; type: functional
How it was run: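 NG108-15 cells (passage 7-30) in DMEM/10% FBS/HAT at 37 °C, 7% CO2, plated at 3 × 10^4 cells per 35 mm dish. First stimulation 24 h after plating, agonist given daily over 1 pM-1 µM for 3 days. Phase-contrast scoring: a neurite longer than the cell body counts as positive. At least 140 cells, three independent experiments.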

[8] = Bioavailability after oral administration in rat was determined; range is 20-30; type: ADME, organism-based; details: in vivo, read-out: Bioavailabiility; how it was run: as §1
[9] = target: Type-2 angiotensin II receptor (Sus scrofa); assay: Displacement of [125I]-Ang II from pig uterus membrane angiotensin II type 2 (AT2) receptor

Sequence of Mitogen-activated protein kinase 3 (Homo sapiens) (P27361 whole entry): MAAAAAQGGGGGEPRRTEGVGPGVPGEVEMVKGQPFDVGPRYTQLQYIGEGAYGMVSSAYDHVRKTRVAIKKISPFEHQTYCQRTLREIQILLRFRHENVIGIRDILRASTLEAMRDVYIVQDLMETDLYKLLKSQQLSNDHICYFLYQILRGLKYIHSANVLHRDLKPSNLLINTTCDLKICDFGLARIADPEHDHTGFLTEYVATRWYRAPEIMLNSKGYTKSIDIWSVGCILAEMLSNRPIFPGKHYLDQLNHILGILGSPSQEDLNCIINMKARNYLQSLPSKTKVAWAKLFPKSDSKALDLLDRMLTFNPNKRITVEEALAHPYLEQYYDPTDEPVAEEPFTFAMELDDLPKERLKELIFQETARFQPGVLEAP

## CCCCOC(=O)NS(=O)(=O)c1sc(CC(C)C)cc1-c1ccc(CC#N)cc1
[1]
  Ki: 100 nM

## COc1cccc(-c2cc(=O)c3ccccc3o2)c1N
[2]
  Activity: 10 µM

## CCCCOC(=O)NS(=O)(=O)c1sc(CC(C)C)cc1-c1ccc(C#N)cc1
[1]
  Ki: > 10000 nM

## Cc1cc(Cn2cnc3c2C[C@@H](C(=O)O)N(C(=O)C(c2ccccc2)c2ccccc2)C3)ccc1N(C)C.O=C(O)C(F)(F)F.O=C(O)C(F)(F)F
[1]
  IC50: > 10000 nM
Rattus norvegicus [3]
  Activity: 150 µM
Rattus norvegicus [4]
  Activity: 0.3 mg/h/kg

## CCCCOC(=O)NS(=O)(=O)c1sc(CC(C)C)cc1-c1ccc(Cn2ccnc2C)cc1
[1]
  Ki: > 10000 nM

## CCCCOC(=O)NS(=O)(=O)c1sc(CC(C)C)cc1Cc1ccc(C#N)cc1
[1]
  Ki: > 10000 nM

## CCCCOC(=O)NS(=O)(=O)c1sc(CC(C)C)cc1-c1ccc(Cn2c(CC)nc3ccccc32)cc1
[1]
  Ki: > 10000 nM

## CCCCOC(=O)NS(=O)(=O)c1sc(CC(C)C)cc1-c1ccc(Cn2c(CC)nc3c(C)cc(C)nc32)cc1
[1]
  IC50: 1.1 nM
  Ki: 3.9 nM

## CCCCOC(=O)NS(=O)(=O)c1sc(CC(C)C)cc1-c1ccc(Cn2ccnc2)cc1 [BULOXIBUTID]
[1]
  Ki: > 10000 nM
NG108-15 [5]
  Activity: 1 µM
[6]
  half-life: 4 h
Rattus norvegicus [3]
  Activity: 100 µM
NG108-15 [7]
  Activity: > 0.1 nM
[8]
  bioavailability: < 30%
Rattus norvegicus [4]
  Activity: 0.03 mg/h/kg

## CCCCOC(=O)NS(=O)(=O)c1sc(CC(C)C)cc1-c1ccc(Cn2cnc3ccccc32)cc1
[1]
  Ki: 500 nM

## CCCCOC(=O)NS(=O)(=O)c1sc(CC(C)C)cc1-c1ccc(Cn2cnc3cccnc32)cc1
[1]
  Ki: > 10000 nM

## CCCCOC(=O)NS(=O)(=O)c1ccc(Cc2cccc(OC)c2)cc1-c1ccc(Cn2c(CC)nc3c(C)cc(C)nc32)cc1
[9]
  IC50: 101 nM
[1]
  IC50: 1.4 nM

## CCCCOC(=O)NS(=O)(=O)c1sc(CC(C)C)cc1Cc1ccc(-n2ccnc2)cc1
[1]
  Ki: > 10000 nM
